What was measured:
CYP = CYP inhibition profile; format: in vitro ADME
GlyT1 = target: T1, GlyT1 (Homo sapiens, UniProt P48067); assay: Enzyme kinetics of [14C]-glycine transport; format: biochemical; settings: [14C]-glycine transport kinetics; 120 nM 12b in Fig. 3
T1 sequence (P48067 1-706): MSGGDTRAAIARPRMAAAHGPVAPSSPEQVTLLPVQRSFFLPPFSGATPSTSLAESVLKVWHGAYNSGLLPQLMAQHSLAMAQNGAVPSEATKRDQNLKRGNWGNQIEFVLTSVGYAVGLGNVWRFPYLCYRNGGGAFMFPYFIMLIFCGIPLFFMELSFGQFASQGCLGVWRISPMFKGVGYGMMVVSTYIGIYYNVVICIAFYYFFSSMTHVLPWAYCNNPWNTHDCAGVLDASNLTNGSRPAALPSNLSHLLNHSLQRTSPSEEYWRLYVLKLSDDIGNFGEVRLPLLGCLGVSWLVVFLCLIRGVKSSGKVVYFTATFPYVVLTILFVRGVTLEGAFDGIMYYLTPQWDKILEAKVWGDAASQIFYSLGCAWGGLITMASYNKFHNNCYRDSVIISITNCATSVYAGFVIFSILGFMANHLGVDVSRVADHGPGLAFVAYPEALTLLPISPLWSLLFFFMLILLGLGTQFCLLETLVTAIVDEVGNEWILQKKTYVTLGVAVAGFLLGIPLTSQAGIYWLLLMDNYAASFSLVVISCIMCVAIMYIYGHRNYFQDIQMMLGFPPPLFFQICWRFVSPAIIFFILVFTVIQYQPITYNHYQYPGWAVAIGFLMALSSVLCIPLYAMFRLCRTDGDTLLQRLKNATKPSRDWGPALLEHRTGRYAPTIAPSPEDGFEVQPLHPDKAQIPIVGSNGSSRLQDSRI
How it was run: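 Saturation curves of [14C]-glycine transport were run with either vehicle or 120 nM test compound. Inhibition mode relative to glycine was assessed from an Eadie-Hoffstee plot of the transport data.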

Row | IC50 (CYP) [µM] | Mechanism of GlyT1 inhibition with respect to glycine (GlyT1) | SMILES
1 | > 10 | – | Cn1cnc(S(=O)(=O)N2CC3CCC(NC(=O)c4ccc(Cl)cc4Cl)C3C2)c1 (stereo not drawn) [Compound 12a]
2 | – | competitively inhibits | Cn1cnc(S(=O)(=O)N2CC3CCC(NC(=O)c4ccccc4C(F)(F)F)C3C2)c1 (stereo not drawn) [Compound 12b]
3 | > 10 | – | Cn1cnc(S(=O)(=O)N2CC(C(NC(=O)c3ccc(Cl)cc3Cl)c3ccccn3)C2)c1 (stereo not drawn) [Compound 27c]

— publication PMC3951244 (Bioorganic & medicinal chemistry letters, 2014)
